# Data from ChEMBL document CHEMBL3351897, “Trimethoxybenzanilide-based P-glycoprotein modulators: an interesting case of lipophilicity tuning by intramolecular hydrogen bonding” (J Med Chem, 2014).
# Columns and labels:
# [1] = Solubility after 30 mins by turbidimetric solubility assay; format: physicochemical
# Procedure, shortened: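 Serial dilutions from a 1 mM DMSO stock added to 100 mM PBS pH 7.4, giving 1% final DMSO and a final range of 1–500 […], three replicates per concentration. After 30 min, absorbance read at 500, 550, 600, 650 and 700 nm.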
# [2] = biological target: T1, ATP-dependent translocase ABCB1 (Homo sapiens, UniProt P08183); experiment: Inhibition of MDR1 (unknown origin) expressed in MDCK cells after 30 mins by Calcein-AM assay; format: cell-based
# [3] = Lipophilicity, logD of the compound at pH 7.4; format: physicochemical; conditions: buffer
# Procedure, shortened: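 Octanol/PBS pH 7.4 partitioning, with chemiluminescent nitrogen detection as the read-out; carried out by an outside contractor.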
# [4] = Partition coefficient, logK of the compound using methanol/pH 7.4 phosphate buffer by RP-chromatography; format: physicochemical
# Procedure, shortened: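 Isocratic RP-HPLC on a C18 column (300SB, 4.6 × 250 mm, 5 μm) at 1 mL/min with UV detection at 230 and 254 nm. Eluent methanol/PBS pH 7.4 70:30. Samples 0.1 mg/mL in 10% DMSO/90% methanol. Dead time taken from D2O. Log k′ = log[(tr − t0)/t0], using the mean of three injections.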
# [5] = biological target: T1, ATP-dependent translocase ABCB1; experiment: Inhibition of MDR1 in human MCF7/ADR cells assessed as potentiation of doxorubicin-induced antiproliferative activity at 1 to 25 uM after 72 hrs by MTT assay; format: cell-based; conditions: nci/adr-res
# Procedure, shortened: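 MCF7adr cells, grown in RPMI 1640 with 10% FBS, seeded at 25000/well. Next day, compound added at 1, 10 or 25 μM for 24 h. Medium then replaced and the same concentration given with doxorubicin 10 μM for 48 h. MTT 0.5 mg/mL for 3–4 h at 37 °C, formazan dissolved in DMSO/EtOH 1:1, absorbance read at 570 and 630 nm.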
# [6] = biological target: T1, ATP-dependent translocase ABCB1; experiment: Inhibition of MDR1 (unknown origin) expressed in MDCK cells after 2 hrs by bioluminescent ATP assay; format: cell-based
# Procedure, shortened: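 MDCK-MDR1 cells seeded at 2 × 10⁴ cells/well and incubated overnight at 37 °C, 5% CO₂, then exposed to test compounds (1, 10, 50, 100 μM) in complete medium for 2 h. Cells lysed, luciferase/D-luciferin substrate added, dark-adapted 10 min, and luminescence read as a measure of cellular ATP. Untreated cells served as control.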
# [7] = Efflux ratio, ratio of permeability from basolateral to apical side over apical to basolateral side in human Caco2 cells by UV spectroscopy; format: ADME, cell-based; conditions: Caco-2
# Procedure, shortened: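 Caco-2 monolayers grown 21 days, then equilibrated twice in HBSS pH 7.4 at 37 °C for 30 min. Drug dissolved in HBSS was added to the apical or basolateral side, with an initial concentration of 1 × 10⁻⁴ M. Transport ran 120 min at 37 °C. Acceptor concentration was read by UV; Papp (nm/s) was computed from it. The ratio is B→A Papp over A→B Papp. Mean of three independent experiments, each in triplicate.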
# T1 sequence (P08183 whole entry): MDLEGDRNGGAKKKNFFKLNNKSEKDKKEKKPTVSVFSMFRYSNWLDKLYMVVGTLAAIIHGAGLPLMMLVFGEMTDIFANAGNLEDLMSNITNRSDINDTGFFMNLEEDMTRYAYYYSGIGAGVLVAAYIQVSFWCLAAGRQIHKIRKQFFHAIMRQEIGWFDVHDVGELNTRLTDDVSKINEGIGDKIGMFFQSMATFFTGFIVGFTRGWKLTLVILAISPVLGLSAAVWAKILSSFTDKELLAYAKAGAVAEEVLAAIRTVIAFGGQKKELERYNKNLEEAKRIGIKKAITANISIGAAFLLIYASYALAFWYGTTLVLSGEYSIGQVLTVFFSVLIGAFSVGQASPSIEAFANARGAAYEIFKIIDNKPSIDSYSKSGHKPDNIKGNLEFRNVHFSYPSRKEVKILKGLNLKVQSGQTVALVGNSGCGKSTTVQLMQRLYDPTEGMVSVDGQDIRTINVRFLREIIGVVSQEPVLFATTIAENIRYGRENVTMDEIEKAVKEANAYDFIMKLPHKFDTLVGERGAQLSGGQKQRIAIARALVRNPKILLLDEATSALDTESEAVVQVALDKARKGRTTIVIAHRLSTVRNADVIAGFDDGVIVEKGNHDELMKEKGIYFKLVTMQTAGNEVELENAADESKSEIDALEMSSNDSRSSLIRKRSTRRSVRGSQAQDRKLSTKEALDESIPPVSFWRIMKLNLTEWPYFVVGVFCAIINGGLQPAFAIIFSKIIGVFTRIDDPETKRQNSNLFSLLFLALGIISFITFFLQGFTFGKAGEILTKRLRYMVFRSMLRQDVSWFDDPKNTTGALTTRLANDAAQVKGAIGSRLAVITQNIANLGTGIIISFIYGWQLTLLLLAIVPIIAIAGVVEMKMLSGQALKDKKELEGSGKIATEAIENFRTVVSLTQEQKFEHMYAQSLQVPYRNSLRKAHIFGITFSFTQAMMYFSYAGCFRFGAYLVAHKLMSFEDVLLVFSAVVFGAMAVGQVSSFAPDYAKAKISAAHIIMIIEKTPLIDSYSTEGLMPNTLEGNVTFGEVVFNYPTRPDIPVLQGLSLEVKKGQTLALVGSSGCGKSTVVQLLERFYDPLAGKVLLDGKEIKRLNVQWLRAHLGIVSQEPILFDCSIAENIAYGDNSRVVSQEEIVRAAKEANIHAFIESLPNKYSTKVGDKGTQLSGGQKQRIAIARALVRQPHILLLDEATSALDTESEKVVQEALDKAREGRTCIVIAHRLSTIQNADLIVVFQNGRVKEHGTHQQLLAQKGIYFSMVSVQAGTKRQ
solubility kinetic at 0.5 h [1] [µg/mL],IC50 [2] [µM],logD [3],log K [4],inhibition (INH) [6],efflux ratio [7],SMILES,Activity [5]
10,–,–,–,–,–,COc1cc(C(=O)Nc2ccc(-c3cccnc3)cc2[N+](=O)[O-])cc(OC)c1OC,–
–,1.3,3.59,0.32,–,–,COc1cc(C(=O)Nc2ccc(-c3cc(F)cc(F)c3)cn2)cc(OC)c1OC,–
–,8.21,2.39,-0.44,–,–,COc1cc(C(=O)Nc2ccc(-c3cccnc3)cn2)cc(OC)c1OC,–
25,–,2.48,-0.36,–,–,COc1cc(C(=O)Nc2ccc(-c3cccnc3)cc2F)cc(OC)c1OC,–
30,0.2,2.84,0.24,Active,14,COc1cc(OC)c(C(=O)Nc2ccc(-c3cccnc3)cc2F)cc1OC,Active
60,2.93,2.38,-0.39,–,–,COc1cc(OC)c(C(=O)Nc2ccc(-c3cccnc3)cc2F)c(OC)c1,–
20,3.3,2.81,-0.18,–,–,COc1cc(OC)cc(C(=O)Nc2ccc(-c3cccnc3)cc2F)c1,–
22,5.26,2.9,-0.32,–,–,COc1ccc(C(=O)Nc2ccc(-c3cccnc3)cc2F)cc1,–
–,2.76,2.62,-0.09,–,–,COc1cc(C(=O)Nc2ccc(-c3cc(F)cc(F)c3)cc2N)cc(OC)c1OC,–
–,18.5,2.31,-0.03,–,–,COc1cc(C(=O)Nc2ccc(-c3cc(F)cc(F)c3)cc2NC(=O)[C@@H](C)NC(C)=O)cc(OC)c1OC,–

# The remaining lines, values behind:
SMILES,solubility kinetic at 0.5 h [1] [µg/mL],IC50 [2] [µM],logD [3],log K [4],inhibition (INH) [6],efflux ratio [7],Activity [5]
COc1cc2c(cc1OC)CN(CC/C=C1\CCCc3c(OC)cccc31)CC2,–,1.02,–,–,–,–,–
COc1cc(OC)c(C(=O)Nc2ccc(-c3cc(F)cc(F)c3)cn2)cc1OC,–,0.97,3.66,0.47,Active,10.7,Active
COc1cc(OC)c(C(=O)Nc2ccc(-c3cccnc3)cn2)cc1OC,–,0.54,3.03,-0.12,–,–,–
COc1ccc(C(=O)Nc2ccc(-c3cccnc3)cc2F)c(OC)c1OC,45,0.67,3.99,0.37,Active,6.7,Active
COc1ccc(C(=O)Nc2ccc(-c3cccnc3)cc2F)cc1OC,18,8.92,2.23,-0.45,–,–,–
O=C(Nc1ccc(-c2cccnc2)cc1F)c1ccccc1,40,9.2,2.83,-0.38,–,–,–
O=C(Nc1ccc(-c2cccnc2)cc1F)c1cccnc1,300,60.1,1.97,-0.68,–,–,–
COc1cc(C(=O)Nc2ccc(-c3ccncc3)cc2F)cc(OC)c1OC,–,3.2,2.75,-0.31,–,–,–
COc1cc(OC)c(C(=O)Nc2ccc(-c3ccncc3)cc2F)cc1OC,–,0.31,3.13,0.31,Active,8.1,Active
COc1ccc(-c2ccc(NC(=O)c3cc(OC)c(OC)cc3OC)c(F)c2)cc1,–,1.23,3.64,0.67,–,–,–
COc1ccc(S(=O)(=O)Nc2ccc(-c3cccnc3)cc2F)cc1OC,–,67.5,1.7,-0.88,–,–,–
COc1cc(C(=O)N(C)c2ccc(-c3cccnc3)cc2F)cc(OC)c1OC,–,6.66,2.32,-0.51,–,–,–
COc1cc(OC)c(C(=O)N(C)c2ccc(-c3cccnc3)cc2F)cc1OC,–,21.6,1.75,-0.59,–,–,–
